In ChEMBL document CHEMBL1143048, “Inhibition of monoamine oxidase B by selected benzimidazole and caffeine analogues” (Bioorg Med Chem, 2007):
Calls of active or inactive are those of the source. No cut-off for these calls is given here.

Species on record: Papio hamadryas
Test: Inhibition baboon liver mitochondrial MAOB upto 50 uM
Summary of the method: (§1)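 Mitochondrial fraction from baboon liver was used as the enzyme source, without MAO-A inactivation. Incubations were run in 100 mM sodium phosphate, pH 7.4, with 0.15 mg protein/mL, MMTP at four levels (30–120 μM), three inhibitor levels, and 4% DMSO final, for 15 min at 37 °C. Reactions were stopped with perchloric acid. MMDP⁺ was read at 420 nm, and Lineweaver-Burk plots were constructed.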
With `CCn1c(=O)c2c(nc3c4ccccc4ncn32)n(CC)c1=O` the Activity was “inactive”.

Target: not listed separately
Test: Inhibition baboon liver mitochondrial MAOB
Parameters: species or system Papio hamadryas
Summary of the method: as §1
For `Cn1cnc2ccccc21`, the Ki was 2080 µM.
Work on `Cn1c(/C=C/c2ccc(C(F)(F)F)cc2)nc2ccccc21` yielded a Ki of 0.43 µM.
For `Cn1c(=O)c2c(nc(/C=C/c3ccc(Cl)c(Cl)c3)n2C)n(C)c1=O`, the Ki was 0.036 µM.
`Cn1c(=O)c2c(nc(/C=C/c3cccc(Br)c3)n2C)n(C)c1=O` gave a Ki of 0.086 µM.
`Cc1ccc(/C=C/c2nc3ccccc3n2C)cc1` gave a Ki of 3.26 µM.
For `Cn1c(=O)c2c(nc(/C=C/c3cc(C(F)(F)F)cc(C(F)(F)F)c3)n2C)n(C)c1=O`, the Ki was 0.239 µM.
In the case of `Cn1c(=O)c2c(nc(/C=C/c3cccs3)n2C)n(C)c1=O`, the Ki is reported as 1.58 µM.
Compound `Cn1c(=O)c2c(nc3c4ccccc4ncn32)n(C)c1=O` has a Ki of 39.9 µM.
Compound `Cc1nc2ccccc2[nH]1` has a Ki of 1220 µM.
With `Cn1c(/C=C/c2ccc(Cl)cc2)nc2ccccc21` the Ki was 2.83 µM.
With `Cn1c(/C=C/c2ccc(Br)cc2)nc2ccccc21` the Ki was 2.54 µM.
`Cn1c(/C=C/c2ccc(F)cc2)nc2ccccc21` gave a Ki of 15 µM.
For `Cn1c(=O)c2c(nc(/C=C/c3ccsc3)n2C)n(C)c1=O`, the Ki was 11.3 µM.
For `Cn1c(/C=C/c2ccccc2)nc2ccccc21`, the Ki was 18.7 µM.
`Cn1c(=O)c2c(nc(/C=C/c3ccco3)n2C)n(C)c1=O` showed a Ki of 39.7 µM.
With `COc1ccc(/C=C/c2nc3ccccc3n2C)cc1` the Ki was 5.82 µM.
